Test results reported in ChEMBL document CHEMBL1156877, “Discovery of 6-benzyloxyquinolines as c-Met selective kinase inhibitors” (Bioorg Med Chem Lett, 2010).
Blank lines part the entries; values can stand above or below the compound they belong to.

What was measured:
[1] = molecular target: Vascular endothelial growth factor receptor 2 (Homo sapiens, UniProt P35968); assay: Inhibition of recombinant KDR by TR-FRET assay
Procedure, shortened: (§1)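 Recombinant tyrosine kinase incubated with test compound and substrate peptide/ATP for 90 min at 30 °C; enzyme amount, ATP level, substrate and cation vary by kinase. Reaction stopped, then TR-FRET reagent with europium-labelled anti-phospho-substrate antibody added for 5 min at room temperature; substrate phosphorylation read as time-resolved fluorescence.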

[2] = molecular target: Hepatocyte growth factor receptor (Homo sapiens, UniProt P08581); assay: Inhibition of recombinant c-Met by TR-FRET assay
[3] = molecular target: Proto-oncogene tyrosine-protein kinase Src (Homo sapiens, UniProt P12931); assay: Inhibition of recombinant Src by TR-FRET assay; procedure, shortened: as §1
[4] = molecular target: Fibroblast growth factor receptor 2 (Homo sapiens, UniProt P21802); assay: Inhibition of recombinant FGFR2 by TR-FRET assay; procedure, shortened: as §1
[5] = molecular target: T1, Receptor-type tyrosine-protein kinase FLT3 (Homo sapiens, UniProt P36888); assay: Inhibition of recombinant Flt3 by TR-FRET assay; procedure, shortened: as §1
T1 sequence (P36888 whole entry): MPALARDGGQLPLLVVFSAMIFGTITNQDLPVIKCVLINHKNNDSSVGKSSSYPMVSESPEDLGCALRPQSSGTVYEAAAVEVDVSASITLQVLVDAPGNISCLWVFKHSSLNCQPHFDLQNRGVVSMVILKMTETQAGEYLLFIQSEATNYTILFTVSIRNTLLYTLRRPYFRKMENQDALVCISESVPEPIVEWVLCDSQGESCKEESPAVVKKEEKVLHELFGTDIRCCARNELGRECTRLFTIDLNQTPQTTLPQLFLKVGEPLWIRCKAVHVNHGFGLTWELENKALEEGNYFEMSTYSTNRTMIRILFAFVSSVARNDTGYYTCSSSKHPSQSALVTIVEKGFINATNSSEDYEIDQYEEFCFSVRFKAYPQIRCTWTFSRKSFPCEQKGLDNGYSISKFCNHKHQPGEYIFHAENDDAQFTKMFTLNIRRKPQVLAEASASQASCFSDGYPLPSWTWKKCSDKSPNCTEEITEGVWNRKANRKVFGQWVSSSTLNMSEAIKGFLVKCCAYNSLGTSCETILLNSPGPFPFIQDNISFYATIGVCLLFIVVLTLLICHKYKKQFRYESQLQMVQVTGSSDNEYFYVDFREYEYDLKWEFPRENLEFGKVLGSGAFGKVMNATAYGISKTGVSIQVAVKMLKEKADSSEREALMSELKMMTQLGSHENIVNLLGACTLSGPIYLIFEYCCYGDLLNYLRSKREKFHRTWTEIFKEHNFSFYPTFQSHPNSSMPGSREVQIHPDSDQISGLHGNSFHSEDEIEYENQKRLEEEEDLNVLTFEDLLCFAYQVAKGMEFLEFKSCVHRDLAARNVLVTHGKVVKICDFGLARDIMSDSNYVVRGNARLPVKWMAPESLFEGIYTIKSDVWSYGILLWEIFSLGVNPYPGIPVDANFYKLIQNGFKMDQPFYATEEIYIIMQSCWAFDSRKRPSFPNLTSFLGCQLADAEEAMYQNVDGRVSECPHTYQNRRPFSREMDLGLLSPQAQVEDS

[6] = molecular target: T2, Tyrosine-protein kinase receptor UFO (Homo sapiens, UniProt P30530); assay: Inhibition of recombinant AXL by TR-FRET assay; procedure, shortened: as §1
T2 sequence (P30530 whole entry): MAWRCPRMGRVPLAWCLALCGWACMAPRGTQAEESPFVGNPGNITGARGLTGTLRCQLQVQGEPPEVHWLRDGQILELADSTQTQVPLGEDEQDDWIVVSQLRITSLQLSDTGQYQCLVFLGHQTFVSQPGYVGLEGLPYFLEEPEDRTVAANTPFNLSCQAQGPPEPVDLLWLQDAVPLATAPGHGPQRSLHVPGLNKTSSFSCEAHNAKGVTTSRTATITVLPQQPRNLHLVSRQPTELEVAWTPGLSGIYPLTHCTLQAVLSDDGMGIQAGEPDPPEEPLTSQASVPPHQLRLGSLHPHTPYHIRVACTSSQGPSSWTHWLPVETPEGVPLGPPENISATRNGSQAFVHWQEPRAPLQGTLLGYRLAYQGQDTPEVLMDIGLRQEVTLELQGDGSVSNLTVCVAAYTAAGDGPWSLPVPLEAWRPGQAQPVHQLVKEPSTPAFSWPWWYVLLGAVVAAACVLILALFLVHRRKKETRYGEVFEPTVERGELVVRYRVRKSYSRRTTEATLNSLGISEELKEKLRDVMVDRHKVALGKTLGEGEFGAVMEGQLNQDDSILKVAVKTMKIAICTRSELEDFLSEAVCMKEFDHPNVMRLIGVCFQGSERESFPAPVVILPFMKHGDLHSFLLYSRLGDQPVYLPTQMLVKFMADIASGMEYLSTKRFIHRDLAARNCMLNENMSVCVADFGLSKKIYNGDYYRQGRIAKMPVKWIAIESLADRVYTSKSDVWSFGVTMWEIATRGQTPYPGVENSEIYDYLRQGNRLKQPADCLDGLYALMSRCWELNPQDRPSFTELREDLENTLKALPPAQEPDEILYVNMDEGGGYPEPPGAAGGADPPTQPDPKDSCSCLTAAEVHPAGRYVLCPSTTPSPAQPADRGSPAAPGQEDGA

Ephrin type-A receptor 2 = Ephrin type-A receptor 2 (Homo sapiens, UniProt P29317); assay: Inhibition of recombinant EphA2 by TR-FRET assay; procedure, shortened: as §1
[7] = molecular target: Tyrosine-protein kinase Lck (Homo sapiens, UniProt P06239); assay: Inhibition of recombinant LCK by TR-FRET assay
[8] = molecular target: Mast/stem cell growth factor receptor Kit (Homo sapiens, UniProt P10721); assay: Inhibition of recombinant Kit by TR-FRET assay; procedure, shortened: as §1
[9] = molecular target: Leukocyte tyrosine kinase receptor (Homo sapiens, UniProt P29376); assay: Inhibition of recombinant LTK by TR-FRET assay; procedure, shortened: as §1
Aurora kinase A = molecular target: T3, Aurora kinase A (Homo sapiens, UniProt O14965); assay: Inhibition of recombinant Aurora A by IMAP assay
T3 sequence (O14965 whole entry): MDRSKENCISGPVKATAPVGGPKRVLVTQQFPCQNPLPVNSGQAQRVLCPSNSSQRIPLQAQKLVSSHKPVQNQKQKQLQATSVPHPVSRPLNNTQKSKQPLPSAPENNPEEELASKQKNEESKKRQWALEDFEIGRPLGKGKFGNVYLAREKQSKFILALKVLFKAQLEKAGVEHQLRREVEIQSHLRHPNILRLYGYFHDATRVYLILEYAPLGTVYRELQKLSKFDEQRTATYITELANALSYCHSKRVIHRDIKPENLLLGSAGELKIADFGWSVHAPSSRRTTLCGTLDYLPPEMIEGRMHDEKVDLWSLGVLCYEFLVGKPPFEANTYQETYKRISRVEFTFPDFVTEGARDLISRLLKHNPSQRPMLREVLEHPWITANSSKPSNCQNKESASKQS
Procedure, shortened: (§2)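 Recombinant enzyme mixed with test compound and substrate peptide/ATP solution, incubated 90 min at 30 °C; enzyme quantity, ATP, substrate and cation set per kinase. IMAP reagent then added for 5 min at room temperature, and peptide phosphorylation quantified by fluorescence polarization.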

[10] = molecular target: RAC-alpha serine/threonine-protein kinase (Homo sapiens, UniProt P31749); assay: Inhibition of recombinant AKT1 by IMAP assay; procedure, shortened: as §2
[11] = molecular target: T4, Protein kinase C beta type (Homo sapiens, UniProt P05771); assay: Inhibition of recombinant PKCbeta2 by IMAP assay; procedure, shortened: as §2
[12] = molecular target: Tyrosine-protein kinase ABL1 (Homo sapiens, UniProt P00519); assay: Inhibition of recombinant Abl by TR-FRET assay; procedure, shortened: as §1
[13] = molecular target: Tyrosine-protein kinase Yes (Homo sapiens, UniProt P07947); assay: Inhibition of recombinant YES by TR-FRET assay; procedure, shortened: as §1
[14] = Inhibition of recombinant PDGFR by TR-FRET assay; procedure, shortened: as §1
[15] = molecular target: T4, Protein kinase C beta type; assay: Inhibition of recombinant PKCbeta1 by IMAP assay; procedure, shortened: as §2
[16] = molecular target: Macrophage-stimulating protein receptor (Homo sapiens, UniProt Q04912); assay: Inhibition of recombinant RON by TR-FRET assay; procedure, shortened: as §1
[17] = Inhibition of recombinant PKA by IMAP assay; procedure, shortened: as §2
[18] = molecular target: Cyclin-dependent kinase 2 (Homo sapiens, UniProt P24941); assay: Inhibition of recombinant CDK2 by IMAP assay; procedure, shortened: as §2
[19] = molecular target: Tyrosine-protein kinase Fyn (Homo sapiens, UniProt P06241); assay: Inhibition of recombinant Fyn by TR-FRET assay; procedure, shortened: as §1
[20] = molecular target: Insulin-like growth factor 1 receptor (Homo sapiens, UniProt P08069); assay: Inhibition of recombinant IGF1R by TR-FRET assay; procedure, shortened: as §1
[21] = molecular target: Cyclin-dependent kinase 1 (Homo sapiens, UniProt P06493); assay: Inhibition of recombinant CDK1 by IMAP assay; procedure, shortened: as §2
[22] = molecular target: Protein-tyrosine kinase 6 (Homo sapiens, UniProt Q13882); assay: Inhibition of recombinant BRK by TR-FRET assay; procedure, shortened: as §1
[23] = molecular target: Protein kinase C alpha type (Homo sapiens, UniProt P17252); assay: Inhibition of recombinant PKCalpha by IMAP assay; procedure, shortened: as §2
Insulin receptor = Insulin receptor (Homo sapiens, UniProt P06213); assay: Inhibition of recombinant InsR by TR-FRET assay
[24] = Solubility in fasted state simulated intestinal fluid; assay type: physicochemical
MKN-45 = assay: Cytotoxicity against human MKN45 cells after 96 hrs by WST8 assay; assay type: functional, cell-based; conditions: MKN-45, 96 h
Procedure, shortened: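 Tumour cells exposed to a range of compound concentrations for 96 h; cytotoxicity read with WST-8 cell counting kit.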

Vascular endothelial growth factor receptor 2, sequence (P35968 whole entry): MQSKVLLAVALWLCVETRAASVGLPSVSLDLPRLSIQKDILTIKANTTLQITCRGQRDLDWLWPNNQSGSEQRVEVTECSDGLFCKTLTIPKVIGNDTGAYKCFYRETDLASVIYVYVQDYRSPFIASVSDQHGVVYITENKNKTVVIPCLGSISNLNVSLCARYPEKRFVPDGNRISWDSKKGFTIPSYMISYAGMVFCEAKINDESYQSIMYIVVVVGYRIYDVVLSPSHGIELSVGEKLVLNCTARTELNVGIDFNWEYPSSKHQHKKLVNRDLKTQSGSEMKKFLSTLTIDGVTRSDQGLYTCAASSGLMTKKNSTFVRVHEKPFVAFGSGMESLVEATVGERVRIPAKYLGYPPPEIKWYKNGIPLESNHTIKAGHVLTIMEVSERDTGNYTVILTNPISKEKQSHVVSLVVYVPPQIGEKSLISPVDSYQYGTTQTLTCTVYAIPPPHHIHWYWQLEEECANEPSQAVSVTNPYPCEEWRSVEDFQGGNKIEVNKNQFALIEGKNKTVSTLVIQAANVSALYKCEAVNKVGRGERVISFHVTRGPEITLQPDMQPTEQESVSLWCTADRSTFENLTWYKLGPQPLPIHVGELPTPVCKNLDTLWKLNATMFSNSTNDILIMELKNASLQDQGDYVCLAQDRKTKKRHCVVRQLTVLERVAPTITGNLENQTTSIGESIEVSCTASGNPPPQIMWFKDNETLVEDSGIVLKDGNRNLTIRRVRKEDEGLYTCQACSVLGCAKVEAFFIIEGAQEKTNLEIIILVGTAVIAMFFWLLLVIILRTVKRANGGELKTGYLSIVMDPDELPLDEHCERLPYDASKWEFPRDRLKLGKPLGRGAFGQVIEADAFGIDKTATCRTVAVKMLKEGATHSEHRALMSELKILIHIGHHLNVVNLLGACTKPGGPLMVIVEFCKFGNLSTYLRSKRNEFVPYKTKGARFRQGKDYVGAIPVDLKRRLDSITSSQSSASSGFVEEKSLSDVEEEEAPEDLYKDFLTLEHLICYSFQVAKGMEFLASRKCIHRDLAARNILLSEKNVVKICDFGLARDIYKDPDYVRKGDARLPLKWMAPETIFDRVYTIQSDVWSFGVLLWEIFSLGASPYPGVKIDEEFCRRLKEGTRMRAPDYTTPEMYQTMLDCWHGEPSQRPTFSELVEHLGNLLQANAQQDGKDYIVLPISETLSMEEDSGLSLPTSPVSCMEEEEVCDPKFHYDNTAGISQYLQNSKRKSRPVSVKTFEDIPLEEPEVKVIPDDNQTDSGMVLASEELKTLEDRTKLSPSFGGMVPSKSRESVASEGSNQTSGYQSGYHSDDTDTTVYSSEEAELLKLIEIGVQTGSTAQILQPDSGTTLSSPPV
T4 sequence (P05771 whole entry): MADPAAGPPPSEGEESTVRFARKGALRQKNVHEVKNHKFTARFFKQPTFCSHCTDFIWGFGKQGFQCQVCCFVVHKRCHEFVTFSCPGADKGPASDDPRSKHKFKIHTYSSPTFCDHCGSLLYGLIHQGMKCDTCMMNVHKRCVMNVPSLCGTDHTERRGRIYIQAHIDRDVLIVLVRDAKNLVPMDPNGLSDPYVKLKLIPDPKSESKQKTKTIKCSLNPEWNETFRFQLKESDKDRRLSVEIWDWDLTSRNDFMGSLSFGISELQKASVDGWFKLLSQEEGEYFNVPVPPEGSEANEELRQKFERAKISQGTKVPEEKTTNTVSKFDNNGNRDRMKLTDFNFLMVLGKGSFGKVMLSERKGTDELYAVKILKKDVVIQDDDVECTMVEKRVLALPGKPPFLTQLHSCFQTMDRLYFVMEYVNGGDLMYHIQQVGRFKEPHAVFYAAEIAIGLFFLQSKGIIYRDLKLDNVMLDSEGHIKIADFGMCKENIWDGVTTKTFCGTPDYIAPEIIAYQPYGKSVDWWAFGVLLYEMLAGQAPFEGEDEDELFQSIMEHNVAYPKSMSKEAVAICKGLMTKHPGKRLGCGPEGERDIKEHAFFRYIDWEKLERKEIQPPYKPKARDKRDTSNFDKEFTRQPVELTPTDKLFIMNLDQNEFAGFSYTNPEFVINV
Hepatocyte growth factor receptor, sequence (P08581 whole entry): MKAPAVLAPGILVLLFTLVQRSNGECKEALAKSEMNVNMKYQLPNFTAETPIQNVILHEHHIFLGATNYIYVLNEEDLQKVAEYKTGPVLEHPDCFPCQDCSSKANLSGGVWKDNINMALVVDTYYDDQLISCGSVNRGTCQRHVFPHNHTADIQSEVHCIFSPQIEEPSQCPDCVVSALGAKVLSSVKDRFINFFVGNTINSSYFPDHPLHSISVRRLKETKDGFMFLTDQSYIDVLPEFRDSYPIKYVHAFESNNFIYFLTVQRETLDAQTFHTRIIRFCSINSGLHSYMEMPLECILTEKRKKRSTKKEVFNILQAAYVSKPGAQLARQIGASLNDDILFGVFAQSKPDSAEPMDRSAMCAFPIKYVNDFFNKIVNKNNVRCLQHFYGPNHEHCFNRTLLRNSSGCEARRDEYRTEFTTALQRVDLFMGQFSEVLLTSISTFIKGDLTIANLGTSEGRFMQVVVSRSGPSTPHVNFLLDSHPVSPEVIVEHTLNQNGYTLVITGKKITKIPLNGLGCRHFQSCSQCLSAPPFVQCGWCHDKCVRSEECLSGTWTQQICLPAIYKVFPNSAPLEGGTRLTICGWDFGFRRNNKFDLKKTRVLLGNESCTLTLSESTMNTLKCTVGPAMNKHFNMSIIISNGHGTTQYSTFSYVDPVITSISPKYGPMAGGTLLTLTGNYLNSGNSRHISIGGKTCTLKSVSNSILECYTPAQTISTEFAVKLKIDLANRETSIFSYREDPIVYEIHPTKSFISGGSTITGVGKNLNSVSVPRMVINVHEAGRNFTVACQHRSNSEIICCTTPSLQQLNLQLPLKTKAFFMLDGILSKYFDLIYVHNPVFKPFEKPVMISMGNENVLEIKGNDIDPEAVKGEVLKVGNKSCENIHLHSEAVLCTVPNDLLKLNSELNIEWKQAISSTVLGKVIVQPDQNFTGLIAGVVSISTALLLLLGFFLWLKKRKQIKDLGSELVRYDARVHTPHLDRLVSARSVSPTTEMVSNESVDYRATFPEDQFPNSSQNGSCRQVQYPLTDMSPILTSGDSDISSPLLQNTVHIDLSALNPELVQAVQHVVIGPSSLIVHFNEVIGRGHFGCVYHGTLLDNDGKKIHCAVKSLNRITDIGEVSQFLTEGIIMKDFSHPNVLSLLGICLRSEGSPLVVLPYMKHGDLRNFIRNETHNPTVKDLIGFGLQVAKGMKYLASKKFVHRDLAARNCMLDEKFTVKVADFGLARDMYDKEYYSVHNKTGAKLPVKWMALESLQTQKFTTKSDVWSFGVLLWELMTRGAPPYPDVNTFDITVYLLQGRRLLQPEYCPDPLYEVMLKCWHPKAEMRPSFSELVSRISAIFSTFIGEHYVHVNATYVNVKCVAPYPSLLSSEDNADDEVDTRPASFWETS
Proto-oncogene tyrosine-protein kinase Src, sequence (P12931 2-536 limits assumed): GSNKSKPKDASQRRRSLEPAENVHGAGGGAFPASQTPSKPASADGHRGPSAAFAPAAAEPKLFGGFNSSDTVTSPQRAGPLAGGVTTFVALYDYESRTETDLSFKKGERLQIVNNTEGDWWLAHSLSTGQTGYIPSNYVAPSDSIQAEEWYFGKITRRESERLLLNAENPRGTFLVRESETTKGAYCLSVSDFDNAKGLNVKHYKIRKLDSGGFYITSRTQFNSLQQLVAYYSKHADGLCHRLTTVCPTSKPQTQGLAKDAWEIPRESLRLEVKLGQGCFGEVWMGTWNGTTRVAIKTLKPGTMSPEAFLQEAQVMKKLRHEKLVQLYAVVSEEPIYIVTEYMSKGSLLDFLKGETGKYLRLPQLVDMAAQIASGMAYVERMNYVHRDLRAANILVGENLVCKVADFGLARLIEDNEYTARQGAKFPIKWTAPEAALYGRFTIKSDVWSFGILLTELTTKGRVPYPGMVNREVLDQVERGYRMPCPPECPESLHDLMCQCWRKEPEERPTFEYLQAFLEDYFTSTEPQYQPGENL
Tyrosine-protein kinase Lck, sequence (P06239 whole entry): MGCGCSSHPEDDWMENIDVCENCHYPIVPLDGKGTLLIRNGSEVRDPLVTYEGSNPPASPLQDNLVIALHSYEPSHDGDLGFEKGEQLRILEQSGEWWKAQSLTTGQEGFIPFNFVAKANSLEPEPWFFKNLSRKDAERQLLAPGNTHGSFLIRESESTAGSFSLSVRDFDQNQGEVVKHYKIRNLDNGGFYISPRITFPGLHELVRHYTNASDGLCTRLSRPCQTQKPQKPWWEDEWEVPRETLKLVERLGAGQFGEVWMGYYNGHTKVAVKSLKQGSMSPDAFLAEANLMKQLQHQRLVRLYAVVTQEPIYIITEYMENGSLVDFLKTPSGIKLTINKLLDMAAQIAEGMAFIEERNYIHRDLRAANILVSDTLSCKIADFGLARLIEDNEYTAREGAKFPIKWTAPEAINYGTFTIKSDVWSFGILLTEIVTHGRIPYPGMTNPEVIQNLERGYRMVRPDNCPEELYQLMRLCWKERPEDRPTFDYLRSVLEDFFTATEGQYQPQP
Tyrosine-protein kinase Yes, sequence (P07947 whole entry): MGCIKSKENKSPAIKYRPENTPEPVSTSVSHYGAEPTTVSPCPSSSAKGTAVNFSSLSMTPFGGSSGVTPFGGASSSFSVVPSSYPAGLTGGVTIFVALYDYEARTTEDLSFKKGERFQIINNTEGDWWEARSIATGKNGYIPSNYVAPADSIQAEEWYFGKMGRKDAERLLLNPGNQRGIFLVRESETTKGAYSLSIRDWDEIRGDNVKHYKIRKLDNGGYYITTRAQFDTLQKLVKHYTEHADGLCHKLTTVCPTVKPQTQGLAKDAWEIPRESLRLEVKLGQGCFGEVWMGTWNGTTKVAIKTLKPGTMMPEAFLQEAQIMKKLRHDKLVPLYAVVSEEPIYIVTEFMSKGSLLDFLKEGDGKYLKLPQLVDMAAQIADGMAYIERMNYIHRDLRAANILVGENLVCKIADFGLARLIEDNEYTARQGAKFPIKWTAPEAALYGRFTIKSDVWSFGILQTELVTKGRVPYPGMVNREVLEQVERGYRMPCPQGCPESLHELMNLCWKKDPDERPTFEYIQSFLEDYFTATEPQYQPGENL

IC50 [1]: > 50 µM
IC50 [2]: 1200 nM
IC50 [3]: 20 µM
Structure (SMILES): C[C@H](Oc1ccc2ncccc2c1)c1c(Cl)ccc(F)c1Cl

IC50 [4]: 24 µM
IC50 [5]: 46 µM
IC50 [6]: 14 µM
IC50 (Ephrin type-A receptor 2): > 50 µM
IC50 [7]: > 50 µM
IC50 [8]: 41 µM
IC50 [9]: > 50 µM
IC50 [1]: 23 µM
IC50 (Aurora kinase A): > 50 µM
IC50 [10]: > 50 µM
IC50 [11]: > 50 µM
IC50 [12]: > 50 µM
IC50 [13]: > 50 µM
IC50 [14]: > 50 µM
IC50 [2]: 130 nM
IC50 [15]: > 50 µM
IC50 [16]: 3600 nM
IC50 [17]: > 50 µM
IC50 [18]: > 50 µM
IC50 [19]: > 50 µM
IC50 [3]: 22 µM
IC50 [20]: > 50 µM
IC50 [21]: > 50 µM
IC50 [22]: > 50 µM
Structure (SMILES): C[C@@H](Oc1ccc2ncccc2c1)c1c(Cl)ccc(F)c1Cl

IC50 [4]: 6.9 µM
IC50 [5]: 32 µM
IC50 [6]: 0.57 µM
IC50 (Ephrin type-A receptor 2): 4.4 µM
IC50 [7]: 14 µM
IC50 [23]: > 50 µM
IC50 [8]: > 50 µM
IC50 [9]: 18 µM
IC50 [1]: 11 µM
IC50 (Insulin receptor): > 50 µM
IC50 (Aurora kinase A): 6.4 µM
IC50 [10]: > 50 µM
solubility [24]: < 13 µg/mL
IC50 [11]: > 50 µM
IC50 [12]: 10 µM
IC50 [13]: 26 µM
IC50 [14]: > 50 µM
IC50 [15]: > 50 µM
IC50 [16]: 450 nM
IC50 [17]: > 50 µM
IC50 [18]: > 50 µM
IC50 [19]: 28 µM
IC50 [20]: > 50 µM
IC50 [21]: > 50 µM
IC50 [22]: 32 µM
Structure (SMILES): C[C@@H](Oc1ccc2ncc(/C=C/C(N)=O)cc2c1)c1c(Cl)ccc(F)c1Cl

IC50 [1]: 50 µM
IC50 [2]: 205 nM
IC50 [3]: > 50 µM
Structure (SMILES): CC(Oc1ccc2ncc(CCC(N)=O)cc2c1)c1c(Cl)ccc(F)c1Cl (racemic)
IC50 (MKN-45): 4400 nM

IC50 [1]: 32 µM
IC50 [2]: 453 nM
IC50 [3]: > 50 µM
Structure (SMILES): CC(Oc1ccc2ncccc2c1)c1c(Cl)ccc(F)c1Cl (racemic)

IC50 [1]: 26 µM
IC50 [3]: > 50 µM
Structure (SMILES): CC(Oc1ccc2ncc(/C=C/C(N)=O)cc2c1)c1c(Cl)ccc(F)c1Cl (racemic)
IC50 (MKN-45): 350 nM

IC50 [1]: > 50 µM
IC50 [3]: > 50 µM
Structure (SMILES): CNC(=O)/C=C/c1cnc2ccc(OC(C)c3c(Cl)ccc(F)c3Cl)cc2c1 (racemic)
IC50 (MKN-45): 240 nM

IC50 [1]: 33 µM
IC50 [2]: 368 nM
IC50 [3]: 46 µM
Structure (SMILES): CC(Oc1ccc2ncc(/C=C/CN)cc2c1)c1c(Cl)ccc(F)c1Cl (racemic)
IC50 (MKN-45): 4300 nM

IC50 [1]: > 50 µM
IC50 [2]: 94 nM
IC50 [3]: > 50 µM
Structure (SMILES): CC(Oc1ccc2ncc(/C=C/C(=O)O)cc2c1)c1c(Cl)ccc(F)c1Cl (racemic)
IC50 (MKN-45): 10200 nM

IC50 [1]: > 50 µM
IC50 [2]: 59 nM
IC50 [3]: > 50 µM
Structure (SMILES): CC(Oc1ccc2ncc(/C=C/C(=O)N(C)C)cc2c1)c1c(Cl)ccc(F)c1Cl (racemic)
IC50 (MKN-45): 610 nM
